Series [1] in a line: folding enthalpy; higher = less favourable; fluorescence melt of hairpins on a sequencing array, two-state fit. As to conditions: sodium 0.088 M. The procedure, abridged: (§1)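 Cy3 fluorescence of library hairpins on a sequenced MiSeq flow cell, with annealed Cy3 and quencher oligos, was imaged in 50 mM Na-HEPES pH 8.0, 25 mM NaCl in 2.5 °C steps up to 60 °C. Signals were normalised to pre-quench Cy3 and to control variants. Melting temperature and folding enthalpy came from bootstrapped two-state fits, inverse-variance combined over four replicates. Fitted temperatures were raised by 9.35 °C to match UV melts.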

Series [2] in a line: melting temperature; fluorescence melt of hairpins on a sequencing array, two-state fit, raised by 9.35 °C to match UV melts. Conditions: sodium 0.088 M. Summed up:
as §1

For the sequence GCGATCGAAAGATTCGC ((((((....))).))), the folding enthalpy in series [1] was -45.1 kcal/mol. For the same sequence, in series [2], the Tm came to 53.5 °C.

On to GCCCTGCGAAAGCGGTGC ((.(.((....)).).)), for which, in series [1], the folding enthalpy is -20.2 kcal/mol. Besides, the Tm in series [2] worked out at 48 °C.

GATCCGAGCACGGATC ((((((....)))))): the folding enthalpy in series [1] is -38.2 kcal/mol. Also, the Tm in series [2] was 58.5 °C.

In the case of GATCAGTGCCTGATC ((((((...)))))), the folding enthalpy in series [1] was -22.5 kcal/mol. Further, the Tm in series [2] worked out at 49 °C.

Consider GATCCCCGCGGGATC ((((((...)))))), for which the folding enthalpy in series [1] is -34.5 kcal/mol. For the same sequence, the Tm in series [2] amounted to 65.9 °C.

GTTCGCCGAAAGGCAAC (((.(((....)))))): the folding enthalpy in series [1] was -12.5 kcal/mol. For the same sequence, in series [2], the Tm is 43.3 °C.

Regarding GATCTTGCCAAGATC ((((((...)))))), the folding enthalpy in series [1] is -26.1 kcal/mol. In addition, the Tm in series [2] was determined as 47.5 °C.

Consider GCGCCGCGAAAGCTTCGC (((..((....))..))), for which, in series [1], the folding enthalpy was -15.6 kcal/mol. For the same sequence, in series [2], the Tm turned out to be 54.7 °C.

Turning to GCCTACGAAAGTACAGGC ((((((....)))..))), in series [1], the folding enthalpy was -30.7 kcal/mol. In series [2], the Tm turned out to be 47.7 °C.

Consider GATCCGTAAGCGGATC ((((((....)))))), for which, in series [1], the folding enthalpy is -35.3 kcal/mol. Besides, in series [2], the Tm is 59.3 °C.

As for GATCCGGGCACGGATC ((((((....)))))), in series [1], the folding enthalpy was -31.1 kcal/mol. Also, in series [2], the Tm stood at 67.8 °C.

Consider GCCATCGAAAGATCTGGC ((((((....)))..))), for which the folding enthalpy in series [1] was -25.9 kcal/mol. Further, the Tm in series [2] was found to be 36.1 °C.

In the case of CGGACGGAAACGTGGCCG ((((((....)))..))), the folding enthalpy in series [1] was -25.7 kcal/mol. The Tm in series [2] came out at 44.1 °C.

On to GATCCTGACGAGGATC ((((((....)))))), for which the folding enthalpy in series [1] is -36.4 kcal/mol. Moreover, the Tm in series [2] came out at 56.9 °C.

As to GAGTGCCGAAAGGCCTC (((.(((....)))))), the folding enthalpy in series [1] is -17.7 kcal/mol. Moreover, the Tm in series [2] came to 56.8 °C.

Consider GCTTCCGAAAGGAGAGC ((((((....))).))), for which the folding enthalpy in series [1] was -22.3 kcal/mol. Moreover, the Tm in series [2] stood at 49.2 °C.

With GCAACCGAAAGGTTTTGC ((((((....)))..))), in series [1], the folding enthalpy was -14.4 kcal/mol. In addition, the Tm in series [2] stood at 39.9 °C.

As to GATCGGTAGCCCGATC ((((((....)))))), in series [1], the folding enthalpy is -30.1 kcal/mol. Besides, the Tm in series [2] was found to be 56.3 °C.

Consider GATCCTCCTAAGGATC ((((((....)))))), for which the folding enthalpy in series [1] was -37.5 kcal/mol. The Tm in series [2] is 53.4 °C.

With GCGGCCTCGAAAGAGCGC (((..(((....)))))), in series [1], the folding enthalpy is -25.6 kcal/mol. Besides, the Tm in series [2] came to 52.7 °C.

As for GATCTCTAGCGAGATC ((((((....)))))), the folding enthalpy in series [1] is -23.1 kcal/mol. For the same sequence, the Tm in series [2] worked out at 49.9 °C.

GATGGCGAAAGCCAAATC ((((((....)))..))): the folding enthalpy in series [1] is -9.36 kcal/mol. Also, in series [2], the Tm turned out to be 33.9 °C.

With GGGGTCGAAAGACAACCC ((((((....)))..))), in series [1], the folding enthalpy is -21.2 kcal/mol. In addition, in series [2], the Tm was 48.8 °C.

Turning to GGTGGCGAAAGCCCGACC ((((((....)))..))), in series [1], the folding enthalpy is -12.8 kcal/mol. Besides, in series [2], the Tm is 41.5 °C.

For the sequence GATCAGGCCCTGATC ((((((...)))))), in series [1], the folding enthalpy is -33.9 kcal/mol. In series [2], the Tm came to 50.1 °C.

Consider GGGACAGAAATGTCCC ((((((....)))))), for which the folding enthalpy in series [1] was -29.3 kcal/mol. Further, the Tm in series [2] was 64.1 °C.

Take GATCGTAGTACGATC ((((((...)))))): in series [1], the folding enthalpy is -29.6 kcal/mol. In series [2], the Tm turned out to be 54.7 °C.

GCATCGGGAAACCAATGC ((((.((....)).)))): the folding enthalpy in series [1] was -29 kcal/mol. For the same sequence, in series [2], the Tm came out at 42.2 °C.

In the case of GTACACGAAAGTGCTTAC ((((((....)))..))), the folding enthalpy in series [1] is -11.9 kcal/mol. The Tm in series [2] was 33.3 °C.

In the case of GCTGCAGGAAACTGCAAC (.(((((....))))).), in series [1], the folding enthalpy was -13.5 kcal/mol. Moreover, in series [2], the Tm was 40.9 °C.

As to GGGTCCGGAAACGGGTCC ((..(((....)))..)), the folding enthalpy in series [1] is -27.6 kcal/mol. Also, the Tm in series [2] turned out to be 50.1 °C.

Turning to GTGGTGGCGAAAGCCCAC (((..(((....)))))), the folding enthalpy in series [1] is -14.8 kcal/mol. Besides, the Tm in series [2] stood at 53.5 °C.

As for GCGGTTCGCCGC ((((....)))), in series [1], the folding enthalpy was -23.3 kcal/mol. Moreover, in series [2], the Tm is 64.5 °C.

Consider GCCTCGCGAAAGCAACGC ((.(.((....)).).)), for which the folding enthalpy in series [1] was -5.96 kcal/mol. In series [2], the Tm is 23.4 °C.

With GCGGACGGAAACGCCCAC (.((.((....)).)).), the folding enthalpy in series [1] was -18.9 kcal/mol. Besides, the Tm in series [2] was 36.6 °C.

For the sequence GATCGCTGACGCGATC ((((((....)))))), in series [1], the folding enthalpy is -36.5 kcal/mol. For the same sequence, in series [2], the Tm was found to be 66.7 °C.

On to GATCTTTCGGAAGATC ((((((....)))))), for which the folding enthalpy in series [1] is -33.4 kcal/mol. The Tm in series [2] stood at 43.9 °C.
